Results on 3 compounds are retold here after publication PMC3835729 (Biochemistry, 2013).

Test [1] has as its target T1, human histidine triad nucleotide binding protein 1 (hHint1) (Homo sapiens, UniProt P49773). The test can be described thus: stopped-flow fluorescence, burst. It counts as biochemical. Particulars: 20 mM HEPES, 1 mM MgCl2, pH 7.2, 25 °C; pre-steady state. The method, boiled down:
(§1)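 Recombinant WT human Hint1 (E. coli BB2, AMP-agarose, desalted) was loaded at 5 μM in one syringe, with substrate in 20 mM HEPES, 1 mM MgCl2, pH 7.2 in the other. Substrate was phosphoramidate (5-60 μM) or acyl adenylate (5-40 μM). Equal volumes were mixed at 25°C. Fluorescence used excitation at 280 nm and a 320 nm cutoff. The burst rate came from a single exponential plus linear term, and Kadenylyl from a nonlinear fit versus [S]. Six experiments were averaged.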

Test [2] has as its target T1, human histidine triad nucleotide binding protein 1 (hHint1). In words: stopped-flow catalytic trapping with TpAd. It counts as biochemical. The method, boiled down: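 Wild-type human Hint1, expressed in E. coli hinT-disrupted strain BB2 and purified on AMP-agarose, at 5 μM in one stopped-flow syringe. It was pre-incubated 10 min with the test compound (0-5000 μM) and then mixed with the tryptamine-releasing phosphoramidate substrate (40 μM). Indole fluorescence was read with excitation at 280 nm through a 320 nm cutoff filter. Test-compound absorbance was kept within 5%.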

Test [3] shares this target. The test can be described thus: tryptophan fluorescence titration.
Test [4] has the same target. The test can be described thus: stopped-flow fluorescence, burst. In kind it is biochemical. As to conditions: 20 mM HEPES, 1 mM MgCl2, pH 7.2, 25 °C; pre-steady state. The method, boiled down:
as §1
This is another data set of the same source.

Broadly, the Ki is the equilibrium dissociation constant of an inhibitor or competing ligand from its target. One may read the Kd as the concentration at which binding is half-saturated. Lower therefore signals tighter binding.

T1 sequence (P49773 2-126): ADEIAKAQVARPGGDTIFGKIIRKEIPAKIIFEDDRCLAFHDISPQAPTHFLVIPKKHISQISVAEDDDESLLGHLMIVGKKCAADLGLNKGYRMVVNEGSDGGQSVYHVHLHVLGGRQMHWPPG

With `Nc1ncnc2c1ncn2[C@@H]1O[C@H](COP(=O)(O)OC(=O)CCc2c[nH]c3ccccc23)[C@@H](O)[C@H]1O` [AIPA], in test [1], the “K^adenylyl” value came out at 5 ± 1 µM. Compound `Nc1ncnc2c1ncn2[C@@H]1O[C@H](COP(=O)(O)O)[C@@H](O)[C@H]1O` [AMP] had a Ki in test [2] of roughly 200 µM. In test [3], this compound showed a Kd of 200 µM.

`Nc1ncnc2c1ncn2[C@@H]1O[C@H](COP(=O)(O)NCCc2c[nH]c3ccccc23)[C@@H](O)[C@H]1O` [TpAd]: the “K^adenylyl” value in test [4] was found to be 13 ± 2 µM.
